Assay outcomes from PubChem.
LANA-nucl inh – inhibitors of KSHV LANA binding to nucleosomes; FITC-LANA1-23 / chicken nucleosome fluorescence polarization; hits give low values; z-score (concentration not given with the values); actives 0.3% (n = 51,000);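 active means both repeat wells score below -2 in polarization z-score versus plate sample wells, excluding overly bright wells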
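test system = FITC-LANA peptide and chicken nucleosomes | amount = 240 nM purified chicken nucleosomes (480 nM peptide binding sites), final | reagent = 50 nM FITC-LANA1-23 probe | medium = TEN-BT buffer, pH 7.5 | doses = single compound addition by pin transfer, 100 nL per well | timing = 10–45 min, room temperature | detection = fluorescence polarization | repeats = duplicate plates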
Ab BasE inh – blocks the Acinetobacter baumannii siderophore enzyme BasE | purified BasE, fluorescence polarization binding displacement | inhibition, % (test concentration not listed) | actives 0.1% (n = 84,000) | AID 485350; in the data active means inhibition above about 25%, passing the limit was not always enough;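 further: 0% = negative plate control signal and 100% = positive plate control signal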
Starred values were filed as active, the others as inactive; x = not tested or not shown; ! = not confirmed by another sample. The sample as a whole holds a higher share of hits than the screen did.

SMILES	LANA-nucl inh	Ab BasE inh
CCc1nc2ccc(C(=O)NCCc3ccco3)cc2nc1CC	-2.2*	2
O=c1[nH]c2c(s1)C=Nc1cc3ccccc3cc1N2	-2.3*	23
COCc1cc(C)nc(SCC(=O)c2ccc(O)c(O)c2)c1C#N	x	37*
Cc1ccc(N2C(=O)NC(c3ccccc3)(C(F)(F)F)C2=O)nc1 (stereo not given)	-2.3*	2
Cc1ccnc(Cl)c1N	0.036	45*
NC1=NN=C2CCCN3C(=C12)C=Cc1ccccc13	x	-1
Cn1cccc1/C=C1/SC(=S)N(c2ccc(C(=O)O)cc2)C1=O	-0.2	-37
O=C(O)C1C2C=CC(C2)C1C(=O)N1CCN(C2CCCCC2)CC1 (stereo not given)	-1.4	3
O=C(CSc1ncccn1)N1CCc2ccccc2C1	0.45	1
Cc1ccnc(SCC(=O)N2CCc3ccccc3C2)n1	x	40*
CN(C)CC(O)Cn1c2ccc(Cl)cc2c2cc(Cl)ccc21 (stereo not given)	0.74	x
CCCCn1cnc2cc(NCc3ccncc3)ccc21	-0.39	13
Cc1cccc(OCC(=O)N(Cc2ccco2)Cc2ccco2)c1	0.49	28*
NC(=O)CN1C(=O)COc2ccc(Cl)cc21	-0.33	0
CCN(CC)C(=O)Cn1cc(/C=C2\C(=O)NC(=O)N(CC)C2=O)c2ccccc21	-2.7*	1
Cc1cc(C)c(C(=O)COc2ccccc2O)cc1C	x	9
COC(=O)c1cc(-c2cocc2C=C(C#N)C#N)ccc1Cl	-4.7*	7
COc1cccc(-n2c(=O)c3cc(OC)c(OC)cc3n(CC(N)=O)c2=O)c1	-0.099	5
CC1(C)CC(NC(=S)NC(=O)c2ccco2)CC(C)(C)N1	x	0
CSc1[nH]c(=O)cc(C)c1C(=O)O	x	-1
CCCN1Cc2cccc(C(=O)NC3CCCCCC3)c2C1=O	0.21	1
COc1ncnc(Cl)c1N	0.22	-1
O=C(/C=C/c1ccc(O)c(O)c1)O[C@@H]1C[C@](O)(C(=O)O)C[C@@H](O)[C@H]1O	0.071	32*!
Cc1ccc(C(=O)CSc2nc(C)cc(C)c2C#N)cc1	-1.4	0
CC(=O)n1cc(/C=N/NC(=O)c2cccc(O)c2)c2ccccc21	0.47	28*
SMILES	LANA-nucl inh	Ab BasE inh
CN(CC1COc2ccccc2O1)C(=O)NC12CC3CC(CC(C3)C1)C2 (stereo not given)	x	30*
CC(=O)N(Cc1cc2ccc(C)cc2[nH]c1=O)CC1CCCO1 (stereo not given)	0.22	1
Cc1ccc(N2C(=O)/C(=C/c3ccc4c(c3)OCO4)N=C2SCC(=O)Nc2cc(C)on2)cc1	x	1
CS(=O)(=O)Cc1ccc(C(=O)Nc2ccccc2C(=O)NC2CC2)cc1	x	-4
CCN(CC)CCNc1cc(C)c2cccc(C)c2n1	x	0
Cc1cccc(N2C(=O)c3cccc4c(N5CCNCC5)ccc(c34)C2=O)c1	-0.45	15
O=C(Nc1ccccc1N1CCOCC1)c1cccc(N2C(=O)c3ccccc3C2=O)c1	x	0
CC(CNC(=O)c1cc(C2CC2)[nH]n1)c1ccccc1 (stereo not given)	-1.4	-1
C1COCCNCCOCCN1	-2.6*	-2
O=C(Nc1cccc(-c2nn[nH]n2)c1)c1ccc(Br)o1	-2.1*	3
O=C(CCc1nc2ccccc2c(=O)[nH]1)Nc1ccc2c(c1)CCC2	x	28*
COC(=O)c1ccc(COC(=O)c2ccc3c(=O)n4c(nc3c2)CCCCC4)o1	x	2
CC(NC(=O)NC1CCCCC1)C(c1ccccc1)N1CCOCC1 (stereo not given)	x	1
Cc1cc(=O)n2nc(N(C)CC(=O)NC3CCCc4ccccc43)sc2n1 (stereo not given)	-2.3*	-1
O=C(O)CSc1nnc2n1-c1ccc(Cl)cc1NN2	-5.6*	28
CCCN1CC=C2C(C1)C(c1ccc(C(=O)OC)cc1)C(C#N)=C(N)C2(C#N)C#N (stereo not given)	-1.7	14
COc1ccc(CN2C(=O)C(C)N(c3ccc(C)cc3)C2=O)cc1F (stereo not given)	x	-2
Cc1ccccc1Cn1nc(-c2ccco2)ccc1=O	-1.3	-1
Clc1ccc(OCCCc2nc(-c3cccnc3)n[nH]2)c(Cl)c1	x	46*
CCCCNC(=O)NC1C2CC3CC(C2)CC1C3 (stereo not given)	0.8	26*
O=C(N/N=C/c1c[nH]c2ccccc12)c1cccc(O)c1	-0.36	21
CCOC(=O)c1cc(-c2ccccn2)nc2c1c(=O)n(CC(=O)OC)c(=O)n2Cc1ccccc1	x	-1
CCN(C(=O)c1cccc(Cl)c1)C1CCCCC1	0.75	0
O=C(CN1CCCCCC1=O)NCCOc1ccccc1F	x	2
Nc1cc(=O)nc(SCC(=O)N2CCCc3ccccc32)n1-c1ccccc1	0.44	-1
SMILES	LANA-nucl inh	Ab BasE inh
CC(C)NC(=O)NC1C2CC3CC(C2)CC1C3 (stereo not given)	1.5	-1
OCCN(CCO)c1nc(N2CCCCC2)c2nc(N(CCO)CCO)nc(N3CCCCC3)c2n1	-2.3*!	36*!
O=C(/C=C/c1ccccc1)Nn1cnc2c(cnn2-c2ccccc2)c1=O	-1.2	1
CCN(CC)CCCC(C)Nc1c2ccc(Cl)cc2nc2ccc(OC)cc12 (stereo not given)	-2.3*!	51
COc1ccc2c(C(F)(F)F)cc(SCC(=O)N3CCCC3)nc2c1	0.99	-4
Cc1cccc(OCC(N)=O)c1	x	22
Cn1c(C(C#N)C(=O)c2ccccc2Br)nc2ccccc21 (stereo not given)	-0.16	10
C1CNCCN1	1.5	-2
O=C(Nc1c(C(=O)N2CCCCCC2)oc2ccccc12)c1ccccc1	x	1
COc1cccc(N2CCN(C(=O)c3nn(C)c4c3COc3ccccc3-4)CC2)c1	-2.3*	3
O=c1cc(CSc2nc3ncccc3[nH]2)nc2ccccn12	-0.097	5
CCCCc1cc(=O)oc2c(CN(C)C)c(O)ccc12	0.71	20
CC(=O)N1N=C(c2cccc(I)c2)OC1c1ccncc1 (stereo not given)	-0.15	59*
CC(=O)N1CC=C2C(C#N)=C(N)C(C#N)(C#N)C(Cc3ccccc3)C2C1 (stereo not given)	-0.78	0
COc1ccc(Br)cc1CN1CCN(C2CCCCCC2)CC1	0.37	1
Cc1ccc(Oc2ccccc2NC(=O)CN2CSCC2=O)cc1	x	1
C[n+]1ccccc1C(O)Cc1ccncc1 (stereo not given)	-1.2	0
O=C(CSc1n[nH]c(=O)[nH]c1=O)Nc1ccccc1C(=O)c1ccccc1	x	38*
O=C(Nc1ccc(N2CCOCC2)cc1)Nc1ccc2nc(-c3ccco3)c(-c3ccco3)nc2c1	-0.67	3
CC(=O)N/N=C/c1cc(C(C)C)cc(/C=N/NC(C)=O)c1O	-3.9*	20
CCOC(=O)c1sc(N)c(C#N)c1COC(=O)c1nn(CC)c(=O)c2ccccc12	x	-51
COc1ccc(N2CCN(C(=O)c3ccccc3OC)CC2)cc1	-0.53	-3
CC(C)(C)CC(C)(C)NC(=O)Nc1cccc(Cl)c1	-2*	2
Cn1nc(-c2ccc(F)cc2)nc2c(=O)n(C)c(=O)nc1-2	-4.8*	36
CC(Cn1nnc2ccccc21)C(=O)O (stereo not given)	x	4
Cc1ccc(N2C(=O)c3cccc4c(N5CCN(C)CC5)ccc(c34)C2=O)c2cccnc12	-2.8*	27*
CCCN1CCN(C(=O)c2cccc3c2C(=O)N(Cc2cccnc2)C3)CC1	-0.73	3
CCN1CC=C2C(C1)C(c1ccc(Cl)s1)C(C#N)=C(N)C2(C#N)C#N (stereo not given)	-5.9*	20
Cc1cc(NC(=O)/C(C#N)=C/c2ccc(Cl)cc2)n(-c2ccccc2)n1	x	2
